# Screens (PubChem BioAssay)
# This is a sample that favours compounds with a hit; in the whole collection about 1.5% have one here.
# S1P4 agonist – activates the human S1P4 receptor; O95977; S1P4-expressing cell line, agonist reporter assay; activation, % at 4.98 µM; 0.35% of 220,000 active; in the data active means activation above about 11%;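 further: 0% = DMSO vehicle and 100% = reference agonist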
# Target sequence (O95977 whole entry, looked up): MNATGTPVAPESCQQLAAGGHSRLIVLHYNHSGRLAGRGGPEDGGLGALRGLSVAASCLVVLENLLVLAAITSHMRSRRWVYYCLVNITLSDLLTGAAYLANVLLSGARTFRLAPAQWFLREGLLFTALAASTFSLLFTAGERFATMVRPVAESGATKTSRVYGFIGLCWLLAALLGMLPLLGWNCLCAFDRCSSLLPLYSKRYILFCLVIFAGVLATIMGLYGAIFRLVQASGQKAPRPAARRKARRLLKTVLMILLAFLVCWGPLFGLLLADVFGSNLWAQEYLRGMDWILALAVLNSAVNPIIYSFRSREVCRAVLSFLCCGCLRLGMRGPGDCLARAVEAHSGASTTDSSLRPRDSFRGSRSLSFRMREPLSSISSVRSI
# TNF death inh – inhibitors of TNF-alpha induced necroptosis in Jurkat FADD-/- cells; Jurkat FADD-/- TNF necroptosis rescue, ATP luminescence, 24 h; 0 = TNF only, 100 = no-TNF cells; activation (protection from cell death), % at 10 µM; 0.068% of 220,000 active;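 active means activation, meaning protection from cell death, of at least 50% relative to plate controls; inactive means activation below 50%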;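 further: necroptosis triggered by 40 ng/mL TNF-alpha added together with compound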
# L929 necroptosis – L929 zVAD cell death inhibition; AID 1377; 0.38% of 220,000 active; viability rescue, % at 10 µM; L929 zVAD necroptosis rescue, ATP luminescence, 24 h; with zVAD 60 µM;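 active means activation, scaled between plate controls, above about 75%, limit read from the data; inactive means activation under that limit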;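 further: 0% = zVAD with DMSO and 100% = DMSO alone without zVAD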
# Tb hexokinase – blocks Trypanosoma brucei hexokinase 1 activity. recombinant TbHK1, G6PDH-coupled NADH A340. inhibition, % at 10 µM. 0.11% of 220,000 active;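 active means inhibition of 50% or more in the single-dose primary screen; inactive means inhibition below 50%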
# S1P4 antagonist – antagonists of human S1P4 receptor. O95977. S1P4-expressing cells, antagonist mode, reporter read-out. inhibition, % at 4.98 µM. 0.26% of 220,000 active. AID 1510; in the data active means inhibition above about 29%;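 further: 0% = wells stimulated with agonist and 100% = vehicle wells without agonist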
# Dynein cargo inh – dynein cargo transport inhibition. 3617.4 mouse cells, GR-EGFP nuclear translocation imaging; test concentration mostly 20 µM; stimulated with dexamethasone, 1 µM; hits give low values. z-score, hits read low. 0.47% of 220,000 active. AID 1381;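 active means plate z-score of nuclear minus cytoplasmic receptor signal below a set negative limit, without overly bright fluorescence or cell loss, cut at about -3.5 in these data, passing the limit was not always enough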;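 further: z-score of nuclear minus cytoplasmic ring GR-EGFP intensity difference per well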
#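 Medium: Induction medium lacking tetracycline, stripped serum | Probe or stimulus: 1.0 µM final dexamethasone stimulus | Schedule: 48 h induction, then 1 h compound, then 30 min agonist, 37 °C | Signal: Automated 10x imaging of fixed Hoechst-stained cells | Evaluation: Per-cell GR-EGFP intensity, nucleus versus surrounding cytoplasmic ring, well-averaged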
# Dynein inh conf – dynein cargo transport inhibition, confirmation | 69% of 1,000 active | shares compounds with Dynein cargo inh | 3617.4 GR-EGFP nuclear translocation imaging, dexamethasone-induced | calls only at 20 µM;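 active means inhibition of receptor movement into the nucleus at or above a set limit in both runs, with normal cell brightness and cell count; inconclusive means limit reached in only one run, brightness and count normal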;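 further: dexamethasone at 1 µM final in well for 30 min; nuclear minus cytoplasmic GR-EGFP mean intensity difference in channel 2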
# Starred values were filed as active, the others as inactive; i = inactive; ? = inconclusive; nt = not tested or not shown; + = active, no number.
SMILES,S1P4 agonist,TNF death inh,L929 necroptosis,Tb hexokinase,S1P4 antagonist,Dynein cargo inh,Dynein inh conf
COC1=C(C)C(O)=C(C(=O)/C=C/c2ccccc2)C(=O)C1(C)C,nt,-3.4,0.2,-31.4,nt,-5.25*,+
Cc1cccc(Cn2ncc(Cl)c(Cl)c2=O)c1,-1.0,-11.2,16.7,-4.7,7.5,-4.3*,+
CCOC(=O)c1cncc(C#CCO)c1,0.2,0.9,0.9,-7.8,-7.7,-0.652,nt
CC1CCc2nc(NC(=O)Cc3cccs3)sc2C1 (configuration not stated),-3.0,8.0,0.1,1.9,-9.4,-0.112,nt
O=C(Nc1ccc(N2CCN(C(=O)c3ccc(Cl)cc3)CC2)cc1)c1ccc([N+](=O)[O-])o1,-1.2,-10.8,46.5,-5.4,14.0,-4.86*,+
O=C(OCCN1C(=O)c2cccc3c(N4CCOCC4)ccc(c23)C1=O)c1ccc(Cl)cc1Cl,-1.1,-4.5,0.2,-3.7,-4.3,-10.7,+
COc1ccccc1/C=C/C(=O)/C=C/c1ccccc1O,-0.3,-21.2,57.1,-18.7,7.8,-4.21*,+
Cc1cc(-c2cccs2)c2c(N)c(C(=O)c3ccc4c(c3)OCO4)sc2n1,1.4,2.8,1.0,-6.5,-6.1,-11.4,?
COc1ccc(C(=O)c2sc3nc(C)cc(-c4cccs4)c3c2N)cc1,-0.6,2.6,1.8,16.7,4.1,-7.8,?
CCC(C)n1c(=N)c(C#N)cc2c(=O)n3cc(C)ccc3nc21 (configuration not stated),1.7,-1.5,-1.0,-4.2,-22.5,-0.412,nt
COC(=O)[C@@]1(Cc2ccccc2)[C@@H]2C(=CC(=O)[C@H]2CC(=O)C(=O)N(C)C)CN1C(=O)c1ccccc1,1.6,-17.0,-1.3,0.2,-16.9,-5.16*,+
COc1ccc(C(=O)c2sc3nc(C)cc(-c4cccs4)c3c2N)cc1OC,0.0,1.2,1.8,-13.4,-5.1,-6.48,i
COc1ccccc1OCCCCCc1c(C)n[nH]c1C,4.1,-7.0,0.0,-3.2,1.2,0.299,nt
Cc1ccc(OCc2nc(-c3cccs3)no2)c([N+](=O)[O-])c1,0.4,0.1,4.8,-0.2,-7.8,1.07,nt
Cc1cc(C(=O)CCl)c(C)n1CCc1ccc(Cl)cc1,3.0,-13.8,0.1,3.3,2.6,-6.29*,+
Cc1ccc(-c2csc3ncnc(Sc4nnc(CN5CCCCCC5=O)o4)c23)cc1,-2.3,-10.7,67.8,-1.2,2.9,-3.85*,+
Cc1[nH]c2ccccc2c1CCN(Cc1cccs1)C(=S)Nc1ccccc1,-2.2,-1.4,-1.0,-4.1,-3.8,0.981,nt
N#Cc1ccc(-c2cccnc2)nc1SCC(=O)c1ccccc1,1.7,0.7,4.4,-13.8,9.8,-5.31,i
CCOc1cc(CNCCCN2CCOCC2)cc(Br)c1OCc1ccccc1Cl,2.4,-4.0,8.4,-1.1,21.6,-5.12*,i
O=S(=O)(Cc1cccc(C(F)(F)F)c1)c1ncn[nH]1,-1.4,-1.5,-0.6,2.1,-14.1,-0.267,nt
Cn1c(=O)c2[nH]c(N3CCCCC3)nc2n(C)c1=O,0.6,1.7,0.7,-2.4,-26.7,0.58,nt
COc1ccc(C(=O)/C=C/c2ccccc2)c(OC)c1,0.1,3.3,10.1,-22.2,9.3,-2.34,nt
Cc1noc(N)c1C1(O)C(=O)Nc2c(Cl)cc(Cl)cc21 (configuration not stated),-2.6,-0.4,1.1,-1.1,-4.8,0.567,nt
CC(=O)c1ccc(OCCCC(=O)Nc2ccc(C)c(S(=O)(=O)N(C)C)c2)cc1,-2.5,1.4,1.1,30.6,-5.3,-0.9,nt
Cn1cc([N+](=O)[O-])c(C(=O)Nc2nc(-c3ccc(Cl)cc3)cs2)n1,-5.9,-9.6,0.8,-2.3,25.7,-3.92*,+
SMILES,S1P4 agonist,TNF death inh,L929 necroptosis,Tb hexokinase,S1P4 antagonist,Dynein cargo inh,Dynein inh conf
CCCCOC(=O)NC(NCC(O)c1ccccc1)(C(F)(F)F)C(F)(F)F (configuration not stated),0.8,0.2,-0.1,2.2,-6.4,2.43,nt
COC(C[C@H](O)C[C@H](O)[C@H](C)OCc1ccccc1)OC,nt,1.9,0.9,-0.5,nt,0.0808,nt
COc1cc(/C=N/Nc2nc(N3CCCCC3)nc(N3CCCCC3)n2)ccc1OC(=O)c1ccco1,0.0,0.4,2.3,-6.2,1.3,-0.293,nt
Cc1ccc(NC(=O)CCl)cc1S(=O)(=O)N1CCCCCC1,2.3,-11.7,3.1,2.7,-7.3,-4.14*,+
OCCC1CN(CCCn2cccn2)CCN1C1CCCCC1 (configuration not stated),-0.6,-0.5,1.3,1.8,-8.6,-0.889,nt
O=C(Nc1ccc(N2CCCC2)c(Cl)c1)c1ccc([N+](=O)[O-])o1,-1.9,-11.7,-0.4,-5.8,89.7*,-3.97*,+
Cc1ccc(-c2[nH]nc3c2C(c2cccnc2)C(C#N)=C(N)O3)cc1 (configuration not stated),1.1,-3.8,1.0,-2.4,5.3,-0.328,nt
O=C(OCCN1C(=O)c2cccc3c(N4CCOCC4)ccc(c23)C1=O)c1cccc(Cl)c1,1.7,-1.4,1.1,-9.3,-19.9,-3.8,?
Cc1cccc(Cn2nnc3c2C(=O)c2ccccc2C3=O)c1,-2.1,-2.8,-0.8,-0.7,2.1,-0.795,nt
Cc1cc(/C=c2\sc3nc4ccccc4n3c2=O)c(C)n1-c1ccc(C(=O)O)cc1,0.1,3.1,0.8,9.7,-10.4,0.776,nt
CC[n+]1c(/C=C/C=C/N(C(C)=O)c2ccccc2)sc2cc(OC)ccc21,0.7,-7.3,-1.1,4.7,1.9,-3.79*,+
COc1ccc(/C=C/C(=O)C(C(N)=O)=C2SCCS2)cc1,-1.3,2.3,0.8,-28.9,-29.5,3.06,nt
COc1cccc(C2=NOC(C(=O)Nc3cc(C)on3)C2)c1 (configuration not stated),-0.8,0.4,0.0,-12.3,4.2,1.26,nt
O=C1CCC(C(=O)Nc2ccccc2N2CCOCC2)=NN1,0.7,3.6,0.2,-13.8,0.1,-0.0429,nt
CCn1c(SCC(=O)N/N=C/c2ccc(C)s2)nc2ccccc21,0.9,-3.2,2.5,-22.9,-3.1,0.312,nt
O=C(CN(C(=O)c1ccccc1Cl)N1C(=O)CCCC1=O)c1ccc(Cl)cc1,3.5,0.1,3.2,0.1,-14.3,0.739,nt
O=[N+]([O-])/C=C/c1cn(Cc2ccc(Cl)cc2)c2ccccc12,0.5,2.9,-0.5,32.4,3.8,-3.72*,i
COc1cc2c(cc1OC)CN(CCC(=O)c1ccc(Br)cc1)CC2,1.3,0.7,3.3,1.0,-9.3,-4.06*,?
Cc1ccc(S(=O)(=O)/N=C(\CCl)N2CCOCC2)cc1,1.7,-21.2,nt,-4.2,-0.7,-3.77*,+
O=C(Nc1ccc(Br)cc1)N1CCCCC1,3.9,2.1,7.6,-8.1,-11.5,-0.725,nt
NC(=O)NCc1cccs1,-0.4,0.7,-0.8,2.2,-14.5,1.05,nt
COc1ccccc1NC(=O)N1CCN(C)CC1,0.8,0.4,4.0,-0.7,-33.6,-0.644,nt
CCC(C)(C(=O)NC1CCCC1)N(Cc1cccs1)C(=O)c1ccccn1 (configuration not stated),-0.7,0.0,0.7,-0.7,9.1,-0.155,nt
